Target: T1, Muscarinic acetylcholine receptor M1 (Rattus norvegicus, UniProt P08482)
T1 sequence (P08482 whole entry): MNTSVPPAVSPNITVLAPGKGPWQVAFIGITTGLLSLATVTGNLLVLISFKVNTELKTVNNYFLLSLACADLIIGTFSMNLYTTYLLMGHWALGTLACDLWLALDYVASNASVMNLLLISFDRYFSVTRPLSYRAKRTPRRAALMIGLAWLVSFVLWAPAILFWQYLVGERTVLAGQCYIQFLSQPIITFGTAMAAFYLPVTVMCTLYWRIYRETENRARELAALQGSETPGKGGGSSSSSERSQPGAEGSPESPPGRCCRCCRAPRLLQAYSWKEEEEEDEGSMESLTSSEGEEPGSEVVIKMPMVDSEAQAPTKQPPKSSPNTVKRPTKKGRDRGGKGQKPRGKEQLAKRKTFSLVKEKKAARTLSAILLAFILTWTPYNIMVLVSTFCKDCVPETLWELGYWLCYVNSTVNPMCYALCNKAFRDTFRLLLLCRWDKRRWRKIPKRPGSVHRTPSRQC
Assay: Binding affinity to Muscarinic acetylcholine receptor M1 by measuring its ability to displace [3H]pirenzepine from rat cerebral cortex

SMILES | Ki
CC#CCCON=C1CC2CCC(C1)N2C | 0.794 µM
C#CCON=C1CCN(C)CC1 | 50.1 µM
C#CCON=C1CC2CCC(C1)N2C | 1.25 µM
CN1C2CCC1CC(=NO)C2 | 501 µM
CON=C1CC2CCC(C1)N2C | 999 µM
CCC#CCON=C1CCN(C)CC1 | 3.98 µM
C#CC(CC)ON=C1CC2CCC(C1)N2C (stereo unspecified) | 0.316 µM
C#CCCCON=C1CC2CCC(C1)N2C | 0.63 µM
C[N+](C)(C)CC#CCOC(=O)Nc1cccc(Cl)c1 [McN-A-343] | 5.01 µM
CN1CCC(=NO)CC1 | 501 µM
C#CC(C)ON=C1CC2CCC(C1)N2C (stereo unspecified) | 9.99 µM
O=C1CCCN1CC#CCN1CCCC1 [1-[4-(2-oxo-pyrrolidin-1-yl)-but-2-ynyl]-pyrrolidinium] | 0.63 µM
CC#CCON=C1CC2CCC(C1)N2C | 0.501 µM
CCC#CCON=C1CC2CCC(C1)N2C | 5.01 µM
C#CC(CC)ON=C1CCN(C)CC1 (stereo unspecified) | 6.3 µM
C#CCCON=C1CCN(C)CC1 | 1.58 µM
CON=C1CCN(C)CC1 | 50.1 µM
C#CCC(C)ON=C1CCN(C)CC1 (stereo unspecified) | 3.16 µM
C#CC(C)ON=C1CCN(C)CC1 (stereo unspecified) | 5.01 µM
C#CCC(C)ON=C1CC2CCC(C1)N2C (stereo unspecified) | 0.1 µM
C#CCCCON=C1CCN(C)CC1 | 7.94 µM
C#CCCON=C1CC2CCC(C1)N2C | 1.58 µM
CC#CCCON=C1CCN(C)CC1 | 1.99 µM
CC#CCON=C1CCN(C)CC1 | 3.98 µM

Target: not listed separately
Assay: The compound was evaluated for its ability to inhibit [3H]NMS binding to Muscarinic acetylcholine receptor in heart

SMILES | Ki
CCC#CCON=C1CC2CCC(C1)N2C | 63.1 µM

Target: Muscarinic acetylcholine receptor M3 (Rattus norvegicus, UniProt P08483)
Assay: Binding affinity to Muscarinic acetylcholine receptor M3 by measuring its ability to displace [3H]N-methylscopolamine binding in rat submandibulary gland
Summary of the method: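 Rat submandibulary gland membranes prepared in Na+/Mg2+ HEPES buffer pH 7.4. Nonspecific binding defined with 1 μM (±)-QNB. Pellet obtained by centrifugation and counted by scintillation. Triplicate determinations. Ki derived from IC50 by Cheng–Prusoff.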

Sequence of Muscarinic acetylcholine receptor M3 (P08483 whole entry): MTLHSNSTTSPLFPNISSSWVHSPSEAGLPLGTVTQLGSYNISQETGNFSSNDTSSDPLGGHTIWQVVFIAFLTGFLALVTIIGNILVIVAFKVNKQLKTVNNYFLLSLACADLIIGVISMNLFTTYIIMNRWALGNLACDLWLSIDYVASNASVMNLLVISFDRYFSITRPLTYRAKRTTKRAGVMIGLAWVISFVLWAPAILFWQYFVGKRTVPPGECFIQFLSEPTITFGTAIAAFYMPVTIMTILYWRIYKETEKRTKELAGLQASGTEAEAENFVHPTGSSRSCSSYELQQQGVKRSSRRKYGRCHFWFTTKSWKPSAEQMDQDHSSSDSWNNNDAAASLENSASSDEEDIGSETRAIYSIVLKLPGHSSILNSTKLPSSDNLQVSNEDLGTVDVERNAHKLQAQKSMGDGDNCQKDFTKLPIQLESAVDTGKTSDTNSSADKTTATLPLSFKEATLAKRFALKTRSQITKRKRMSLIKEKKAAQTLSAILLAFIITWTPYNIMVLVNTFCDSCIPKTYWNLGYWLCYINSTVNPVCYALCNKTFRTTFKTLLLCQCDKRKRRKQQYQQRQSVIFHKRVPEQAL

SMILES | Ki
C[N+](C)(C)CC#CCOC(=O)Nc1cccc(Cl)c1 [McN-A-343] | 2.51 µM
